What was measured:
[1] = molecular target: T1, Tubulin (Bos taurus) (UniProt Q6B856+Q862L2+Q862F3); assay: Displacement of [3H]colchicine from bovine brain tubulin at 10 uM after 90 mins by liquid scintillation counting in presence of 10 uM [3H]colchicine
[2] = molecular target: T1, Tubulin (Bos taurus); assay: Displacement of [3H]colchicine from bovine brain tubulin at 40 uM after 90 mins by liquid scintillation counting in presence of 10 uM [3H]colchicine
[3] = molecular target: T1, Tubulin (Bos taurus); assay: Displacement of [3H]colchicine from bovine brain tubulin at 100 uM after 90 mins by liquid scintillation counting in presence of 10 uM [3H]colchicine
[4] = molecular target: T1, Tubulin (Bos taurus); assay: Displacement of [3H]colchicine from bovine brain tubulin at 60 uM after 90 mins by liquid scintillation counting in presence of 10 uM [3H]colchicine
[5] = Inhibition of colony formation in BDF1 mouse bone marrow cells assessed as percentage of colony forming cell at 5 uM after 7 days by microscopic analysis relative to control; assay type: functional; set-up: scale not given: the % may be the effect or the level left
Procedure, shortened: (§1)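 Femoral marrow from female BDF1 mice (8-12 weeks) was dispersed and 1 × 10^5 cells plated in 1.0 ml of 0.3% agar. Medium was McCoy's 5A with supplements, 10^-4 M dithiothreitol, 10% fetal calf and 5% horse serum, plus L-cell CSF. Compound came from a 1 mM stock in Me2SO/EtOH saline, diluted serially 1:10. Incubated 7 days at 37°C under 12% CO2/8% O2; colonies counted microscopically as % of control.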

[6] = test system: P815; assay: Inhibition of colony formation in mouse P815 cells assessed as percentage of colony forming cell at 50 uM after 7 days by microscopic analysis relative to control; assay type: functional; set-up: scale not given: the % may be the effect or the level left
Procedure, shortened: (§2)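 P-815 mastocytoma cells, passaged in vitro, plated at 1 × 10^3 cells in 1.0 ml of 0.3% agar. Medium was McCoy's 5A with supplements, 10^-4 M dithiothreitol, 10% fetal calf and 5% horse serum. Compound came from a 1 mM stock in Me2SO/EtOH saline, diluted serially 1:10. Incubated 7 days at 37°C under 12% CO2/8% O2; colonies counted microscopically as % of control.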

[7] = Inhibition of colony formation in BDF1 mouse bone marrow cells assessed as percentage of colony forming cell at 50 uM after 7 days by microscopic analysis relative to control; assay type: functional; set-up: scale not given: the % may be the effect or the level left; procedure, shortened: as §1
[8] = test system: P815; assay: Inhibition of colony formation in mouse P815 cells assessed as percentage of colony forming cell at 5 uM after 7 days by microscopic analysis relative to control; assay type: functional; set-up: scale not given: the % may be the effect or the level left; procedure, shortened: as §2
[9] = Inhibition of colony formation in BDF1 mouse bone marrow cells assessed as percentage of colony forming cell at 0.5 uM after 7 days by microscopic analysis relative to control; assay type: functional; set-up: scale not given: the % may be the effect or the level left; procedure, shortened: as §1
[10] = test system: P815; assay: Inhibition of colony formation in mouse P815 cells assessed as percentage of colony forming cell at 0.5 uM after 7 days by microscopic analysis relative to control; assay type: functional; set-up: scale not given: the % may be the effect or the level left; procedure, shortened: as §2
[11] = Inhibition of colony formation in BDF1 mouse bone marrow cells assessed as percentage of colony forming cell at 5 nM after 7 days by microscopic analysis relative to control; assay type: functional; set-up: scale not given: the % may be the effect or the level left; procedure, shortened: as §1
[12] = test system: P815; assay: Inhibition of colony formation in mouse P815 cells assessed as percentage of colony forming cell at 5 nM after 7 days by microscopic analysis relative to control; assay type: functional; set-up: scale not given: the % may be the effect or the level left; procedure, shortened: as §2
[13] = test system: P815; assay: Inhibition of colony formation in mouse P815 cells assessed as percentage of colony forming cell at 50 nM after 7 days by microscopic analysis relative to control; assay type: functional; set-up: scale not given: the % may be the effect or the level left; procedure, shortened: as §2
[14] = Inhibition of colony formation in BDF1 mouse bone marrow cells assessed as percentage of colony forming cell at 50 nM after 7 days by microscopic analysis relative to control; assay type: functional; set-up: scale not given: the % may be the effect or the level left; procedure, shortened: as §1
[15] = molecular target: T1, Tubulin (Bos taurus); assay: Displacement of [3H]colchicine from bovine brain tubulin at 20 uM after 90 mins by liquid scintillation counting in presence of […]
[16] = molecular target: T1, Tubulin (Bos taurus); assay: Displacement of [3H]colchicine from bovine brain tubulin at 50 uM after 90 mins by liquid scintillation counting in presence of 10 uM [3H]colchicine
[17] = molecular target: T1, Tubulin (Bos taurus); assay: Displacement of [3H]colchicine from bovine brain tubulin at 200 uM after 90 mins by liquid scintillation counting in presence of 10 uM [3H]colchicine

Structure (SMILES)	Activity [1] [cpm]	Activity [2] [cpm]	Activity [3] [cpm]	Activity [4] [cpm]	Activity [5] [%]	Activity [6] [%]	Activity [7] [%]	Activity [8] [%]	Activity [9] [%]	Activity [10] [%]	Activity [11] [%]	Activity [12] [%]	Activity [13] [%]	Activity [14] [%]	Activity [15] [cpm]	Activity [16] [cpm]	Activity [17] [cpm]
O=C1OC[C@H]2CC=C[C@H](c3ccccc3)[C@@H]12 (relative stereo)	1320	12300	13600	13900	–	–	–	–	–	–	–	–	–	–	–	–	–
O=C1OC[C@H]2CC=C[C@H](c3ccccc3)[C@H]12	12200	15600	15500	18500	95	93	107	75	96	74	–	–	–	–	–	–	–
O=C1OC[C@H]2CC=CC[C@@H]12	15800	16800	14100	15900	103	111	114	69	106	93	–	–	–	–	–	–	–
O=C1OC[C@H]2[C@@H]1CC=C[C@@H]2c1ccccc1 (relative stereo)	15800	14800	13100	5380	–	–	–	–	–	–	–	–	–	–	–	–	–
COc1cc([C@@H]2c3cc4c(cc3[C@H](O)[C@H]3COC(=O)[C@H]23)OCO4)cc(OC)c1OC [PODOFILOX]	–	–	–	–	–	–	–	–	0	0	95	91	0	1	–	–	–
O=C1OC[C@H]2[C@@H]1CC=C[C@@H]2c1ccc2c(c1)OCO2	19000	16700	17000	17000	105	106	121	98	103	71	–	–	–	–	–	–	–
COc1cc([C@H]2C=CC[C@@H]3C(=O)OC[C@@H]32)cc(OC)c1OC (relative stereo)	18500	11600	18200	18400	73	178	55	89	75	81	–	–	–	–	–	–	–
COc1cc([C@H]2C=CC[C@@H]3COC(=O)[C@H]32)cc(OC)c1OC (relative stereo)	17000	15500	15200	14600	105	9	75	42	35	84	–	–	–	–	–	–	–
O=C1OC[C@@H]2[C@@H]1CC=C[C@@H]2c1ccc2c(c1)OCO2	17400	16700	16700	15600	135	169	166	61	104	100	–	–	–	–	–	–	–
COc1cc([C@H]2C=CC[C@@H]3C(=O)OC[C@H]32)cc(OC)c1OC	–	–	11500	–	74	109	135	95	90	89	–	–	–	–	9070	11900	8690
O=C1OC[C@H]2CC=CC[C@H]12	15500	14900	14700	15200	91	112	106	95	102	102	–	–	–	–	–	–	–
O=C1OC[C@H]2CC=C[C@H](c3ccc4c(c3)OCO4)[C@H]12	16000	20100	19600	18200	143	143	170	86	87	101	–	–	–	–	–	–	–
O=C1OC[C@H]2CC=C[C@H](c3ccc4c(c3)OCO4)[C@@H]12	17600	17600	12400	17300	105	138	115	112	97	89	–	–	–	–	–	–	–

— ChEMBL document CHEMBL3271938, “Podophyllotoxin analogs. 1. Synthesis and biological evaluation of certain trans-2-aryl-trans-6-hydroxymethyl-3-cyclohexenecarboxylic acid gamma-lactones as antimitotic agents” (1976)
